This excerpt belongs to a sample that is enriched for hits.
H69AR inhibit – growth inhibitors of human H69AR lung tumor cells. H69AR lung tumor viability, ATP luminescence, 72 h; active compounds read low. AID 598. 6% of 85,000 active. viability, % at 10 µM;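 active means viability at or below 40%; inactive means viability above 40%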;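 further: multidrug resistant small cell line overexpressing MRP-1 efflux transporter; 100% = mean luminescence of untreated control wells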
HUVEC prolif 384 – blocks proliferation of human endothelial cells | viability, % at 10 µM (by protocol) | AID 648 | HUVEC proliferation, CellTiter-Glo luminescence, 72 h; active compounds read low | 1.1% of 86,000 active;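 active means viability at or below 30%; inactive means viability above 30%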;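 further: 100% = median luminescence of DMSO-only cell control wells on each plate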
bCat KO growth – beta-catenin-lacking colon tumor cell growth suppression; viability, % at 10 µM; 1.5% of 140,000 active; HCT116 beta-catenin knockout viability, CellTiter-Glo, 60 h; active compounds read low;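 active means viability at or under a set limit, the compound median less 4 SD, cut at about 6% in these data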;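 further: 0% = Hyamine 1622 control at 20 µM and 100% = untreated cell control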
Fibroblast inh – blocks proliferation of human lung fibroblasts. LL 47 human lung fibroblast viability, ATP luminescence; active compounds read low. viability, % at 10 µM. 1.1% of 85,000 active;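 active means viability at or below 50% in the single dose screen; inactive means viability above 50%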;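 further: compound exposure lasted 72 h before the ATP readout; 100% = median luminescence of untreated cell-only wells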
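test system = LL 47 human lung fibroblasts | amount = 1,150 fibroblasts seeded per well | medium = 15% FBS in IMEM | times = overnight cell rest, 72 h compound treatment at 37 °C | measured by = CellTiter-Glo luminescence measuring cellular ATP | read-out = viability percentage against median untreated-cell control | benchmarks = cell-only wells, no compound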
PTEN del growth – suppresses growth of cells with PTEN deletion; 1.2% of 140,000 active; viability, % at 10 µM; HCT116 PTEN-null viability, CellTiter-Glo, 60 h; active compounds read low; AID 827;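 active means viability at or below a set limit, 4 SD under the median of all tested compounds, cut at about 3.7% in these data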;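 further: PTEN knockout HCT116 line with beta catenin targeted HCT116 as companion control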
* hit, by the source's call.

`COc1ccc2cc(C(c3nnnn3Cc3ccc(F)cc3)N3CCCCCC3)c(=O)[nH]c2c1` (centres undefined) gave H69AR inhibit 36.9*, HUVEC prolif 384 92.5, bCat KO growth 95.0, Fibroblast inh 98.0 and PTEN del growth 99.1.
For O=C(O)c1ccc(NS(=O)(=O)c2cc(Cl)ccc2Cl)cc1 the results were H69AR inhibit 103.3, HUVEC prolif 384 81.0, bCat KO growth 93.8, Fibroblast inh 92.8 and PTEN del growth 85.8.
`COc1ccccc1CC(=O)Nc1ccc(-c2noc(COc3ccc(Cl)c(C)c3)n2)cc1` gave H69AR inhibit 29.9*, HUVEC prolif 384 86.3, bCat KO growth 79.7, Fibroblast inh 73.2 and PTEN del growth 92.2.
For Clc1cc(Sc2ccc(Br)cc2)nnc1-c1ccccc1 the results were bCat KO growth 81.0 and PTEN del growth 81.6.
`Cc1ccc(Cn2c(=S)[nH]c3ccc(N4CCOCC4)cc3c2=O)o1` gave H69AR inhibit 5.8*, HUVEC prolif 384 76.0, bCat KO growth 84.5, Fibroblast inh 46.2* and PTEN del growth 76.3.
CC1=CN2C(=N)/C(=C\c3cn(CCCOc4ccccc4)c4ccccc34)C(=O)N=C2S1 was read as bCat KO growth 6.7 and PTEN del growth 6.4.
`CCCCOc1ccccc1NC(=O)C=C(C)C` gave H69AR inhibit 97.9, HUVEC prolif 384 99.6, bCat KO growth 101.7, Fibroblast inh 95.3 and PTEN del growth 94.7.
Screening CCS(=O)(=O)Nc1ccc(C(=O)CC2(O)C(=O)Nc3ccccc32)cc1 (centres undefined) returned H69AR inhibit 81.0, HUVEC prolif 384 100.7, bCat KO growth 99.4, Fibroblast inh 100.2 and PTEN del growth 98.9.
`Cc1ccc(C(=O)N2CCSCC2)cc1` gave H69AR inhibit 92.2, HUVEC prolif 384 92.8, bCat KO growth 89.2, Fibroblast inh 99.8 and PTEN del growth 92.6.
Screening CCCCN(Cc1ccco1)C(=O)c1cc2c(=O)[nH]c3ccc(C)cc3c2s1 returned H69AR inhibit 28.3*, HUVEC prolif 384 4.4*, bCat KO growth 50.6, Fibroblast inh 62.1 and PTEN del growth 41.0.
Screening O=C(Nc1ccccc1OC(=O)c1ccc(Cl)cc1)c1ccc(Cl)cc1 returned bCat KO growth 61.1 and PTEN del growth 69.5.
`CN1c2ccccc2C(C)(C)[C@]12C=Cc1cc(O)ccc1O2` gave H69AR inhibit 8.6*, HUVEC prolif 384 49.5, bCat KO growth 29.6, Fibroblast inh 87.6 and PTEN del growth 30.5.
Screening C=CCn1c(SCC(=O)Nc2sccc2C(N)=O)nc2sc(CC)cc2c1=O returned H69AR inhibit 39.8*, HUVEC prolif 384 73.1, bCat KO growth 70.7, Fibroblast inh 85.5 and PTEN del growth 74.5.
`Cc1ccccc1-n1c(SCC(=O)c2cc(C)n(C)c2C)nnc1-c1cccnc1` gave H69AR inhibit 38.5*, HUVEC prolif 384 110.2, bCat KO growth 99.2, Fibroblast inh 99.3 and PTEN del growth 109.4.
For Cn1cc(C(=O)NCCN2CCN(c3cccc(Cl)c3)CC2)c2c3ccccc3n(C)c2c1=O the results were H69AR inhibit 15.7*, HUVEC prolif 384 58.1, bCat KO growth 15.1, Fibroblast inh 90.6 and PTEN del growth 54.5.
For CCc1cccc(CC)c1NC(=O)/C(C#N)=C/c1ccccc1C(F)(F)F the results were bCat KO growth 1.5* and PTEN del growth 1.8*.
CCOc1ccc(-n2c(SCC(=O)Nc3cc(C)on3)nc3c([nH]c4ccccc43)c2=O)cc1 was read as H69AR inhibit 62.6, HUVEC prolif 384 87.1, bCat KO growth 59.4, Fibroblast inh 75.8 and PTEN del growth 9.2.
For COc1cc(NC(=O)c2c(F)c(F)c(F)c(F)c2F)c(OC)cc1Cl the results were H69AR inhibit 13.6*, HUVEC prolif 384 45.3, bCat KO growth 66.5, Fibroblast inh 91.5 and PTEN del growth 64.1.
For CC1=CC(C)(C)Nc2ccc(OC(=O)c3ccco3)cc21 the results were bCat KO growth 1.6* and PTEN del growth 1.3*.
Screening COc1cccc(-c2nc(NCCN3CCOCC3)c3ccccc3n2)c1O returned H69AR inhibit 8.3*, HUVEC prolif 384 68.3, bCat KO growth 38.3, Fibroblast inh 78.7 and PTEN del growth 41.7.
COC(=O)c1nn(-c2ccccc2)nc1-c1nn(-c2ccccc2)nc1C(=O)OC was read as H69AR inhibit 25.9*, HUVEC prolif 384 88.4, bCat KO growth 89.7, Fibroblast inh 91.1 and PTEN del growth 84.0.
Screening Cc1ccc(-c2nn3c(C)nnc3s2)cc1NC(=O)CSc1ccc(Cl)cc1 returned H69AR inhibit 93.2, HUVEC prolif 384 28.9*, bCat KO growth 98.6, Fibroblast inh 80.2 and PTEN del growth 95.8.
`Cc1ccc(-c2nn(CC(=O)NCCN3CCOCC3)c(=O)c3ccccc23)cc1` gave H69AR inhibit 92.6, HUVEC prolif 384 95.1, bCat KO growth 87.0, Fibroblast inh 100.4 and PTEN del growth 94.8.
For Clc1ccc(OCc2nc(-c3ccccn3)n[nH]2)cc1 the results were H69AR inhibit 2.2*, HUVEC prolif 384 57.9, bCat KO growth 52.4, Fibroblast inh 81.9 and PTEN del growth 37.7.
Cc1cc(C(=O)NCCCN2CCN(c3cc(Cl)ccc3C)CC2)n(-c2ccccc2)n1 was read as H69AR inhibit 30.9*, HUVEC prolif 384 68.9, bCat KO growth 33.9, Fibroblast inh 79.7 and PTEN del growth 38.2.
Screening COc1ccc(C(=O)OCCN2CCOCC2)cc1OC returned H69AR inhibit 93.0, HUVEC prolif 384 83.9, bCat KO growth 83.0, Fibroblast inh 100.9 and PTEN del growth 78.4.
Screening CN(C)CCCN(C(=O)c1sc2ccccc2c1Cl)c1nc2ccc(F)cc2s1 returned bCat KO growth 102.4 and PTEN del growth 97.7.
For CCN(CC)c1ccc(NC(=O)c2ccco2)c(C)c1 the results were H69AR inhibit 96.9, HUVEC prolif 384 109.5, bCat KO growth 92.4, Fibroblast inh 105.8 and PTEN del growth 94.9.
O=C1NC(=S)N(C(=O)c2ccc(F)cc2)/C1=C/c1ccccc1 was read as bCat KO growth 12.2 and PTEN del growth 1.7*.
`COCC(C)n1c(SCC(=O)NC(=O)Nc2ccc3c(c2)OCCO3)nc2ccccc2c1=O` (centres undefined) gave bCat KO growth 79.0 and PTEN del growth 79.3.
For C=CCSc1cc(C)nc2c(-c3ccc(Cl)cc3)c(C)nn12 the results were H69AR inhibit 36.1*, HUVEC prolif 384 89.9, bCat KO growth 89.3, Fibroblast inh 97.2 and PTEN del growth 88.0.
COc1ccc(CCNC(=O)c2ccc3c(=O)n(Cc4ccco4)c(=S)[nH]c3c2)cc1OC was read as H69AR inhibit 10.6*, HUVEC prolif 384 40.8, bCat KO growth 91.7, Fibroblast inh 100.6 and PTEN del growth 78.0.
`CCOC(=O)c1[nH]c(C)c(C(=O)Nc2ccccc2F)c1C` gave H69AR inhibit 22.5*, HUVEC prolif 384 56.1, bCat KO growth 22.9, Fibroblast inh 64.4 and PTEN del growth 20.4.
CCOc1ccc(C2Nc3ccc4ccccc4c3-c3c2c(=O)oc2ccccc32)cc1 (centres undefined) was read as bCat KO growth 2.7* and PTEN del growth 4.5.
`Fc1cccc(Cl)c1Cn1nnc(-c2ccc3c(c2)OCO3)n1` gave H69AR inhibit 84.9, HUVEC prolif 384 95.3, bCat KO growth 73.7, Fibroblast inh 97.9 and PTEN del growth 84.3.

Source: PubChem BioAssay
